Source: ChEMBL document CHEMBL3745665, “Discovery of benzamides as potent human β3 adrenergic receptor agonists” (Bioorg Med Chem Lett, 2016)

Experiments:
Rattus norvegicus = assay: Dose normalized AUC in rat at 2 mg/kg, po; format: ADME, organism-based; conditions: in vivo
[1] = Oral bioavailability in rat at 2 mg/kg; format: ADME, organism-based; conditions: in vivo
[2] = target: Voltage-gated inwardly rectifying potassium channel KCNH2 (Homo sapiens, UniProt Q12809); assay: Inhibition of human ERG by IKr binding assay
[3] = Plasma clearance in rat at 1 mg/kg, iv or 2 mg/kg, po; format: ADME, organism-based
[4] = Volume of distribution in rat at 1 mg/kg, iv or 2 mg/kg, po; format: ADME, organism-based; conditions: in vivo
[5] = target: Beta-1 adrenergic receptor (Homo sapiens, UniProt P08588); assay: Displacement of [125I]CYP from human beta-1 adrenergic receptor expressed in CHO cell membrane after 1 hr by scintillation counting method; format: cell membranes
[6] = target: Beta-2 adrenergic receptor (Homo sapiens, UniProt P07550); assay: Displacement of [125I]CYP from human beta-2 adrenergic receptor expressed in CHO cell membrane after 1 hr by scintillation counting method; format: cell membranes
[7] = Half life in rat at 1 mg/kg, iv or 2 mg/kg, po; format: ADME, organism-based; conditions: in vivo
[8] = target: T1, Beta-3 adrenergic receptor (Homo sapiens, UniProt P13945); assay: Agonist activity at human beta-3 adrenergic receptor expressed in CHO cells assessed as increase in cAMP level after 30 mins by LANCE TR-FRET assay relative to R-(-)-isoproterenol; format: functional, cell-based
Summary of the method: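 Efficacy: the fitted maximal value of each test compound's concentration–response curve, expressed as a percent of the maximal response to R-(−)-isoproterenol.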
Target sequence in this assay (P13945 whole entry, looked up): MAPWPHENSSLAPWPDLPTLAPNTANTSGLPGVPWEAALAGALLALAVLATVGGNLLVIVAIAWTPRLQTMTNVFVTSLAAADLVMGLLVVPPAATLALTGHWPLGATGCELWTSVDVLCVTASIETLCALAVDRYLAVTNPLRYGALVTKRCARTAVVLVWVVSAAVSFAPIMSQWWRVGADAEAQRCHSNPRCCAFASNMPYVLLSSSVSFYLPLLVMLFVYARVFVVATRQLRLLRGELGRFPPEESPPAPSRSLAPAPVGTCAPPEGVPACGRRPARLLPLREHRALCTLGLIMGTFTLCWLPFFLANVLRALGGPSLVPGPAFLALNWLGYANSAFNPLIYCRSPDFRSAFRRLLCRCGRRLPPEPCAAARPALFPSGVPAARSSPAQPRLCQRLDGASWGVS

[9] = target: T1, Beta-3 adrenergic receptor; assay: Agonist activity at human beta-3 adrenergic receptor expressed in CHO cells assessed as increase in cAMP level after 30 mins by LANCE TR-FRET assay; format: functional, cell-based
Target sequence in this assay (P13945 whole entry): as the sequence (P13945 whole entry, looked up) above

[10] = Stability in rat liver microsomes assessed as residual compound after 45 mins; format: ADME; conditions: read-out: Stability
[11] = Oral bioavailability in dog at 2 mg/kg; format: ADME, organism-based, Canis lupus familiaris; conditions: in vivo
[12] = Plasma clearance in dog at 0.5 mg/kg, iv or 2 mg/kg, po; format: ADME, organism-based, Canis lupus familiaris
[13] = Stability in dog liver microsomes assessed as residual compound after 45 mins; format: ADME, Canis lupus familiaris; conditions: read-out: Stability
[14] = Half life in dog at 0.5 mg/kg, iv or 2 mg/kg, po; format: ADME, organism-based, Canis lupus familiaris; conditions: in vivo
Canis familiaris = assay: Dose normalized AUC in dog at 2 mg/kg, po; format: ADME, organism-based, Canis lupus familiaris; conditions: in vivo
[15] = Stability in human liver microsomes assessed as residual compound after 45 mins; format: ADME; conditions: read-out: Stability
[16] = Volume of distribution in dog at 0.5 mg/kg, iv or 2 mg/kg, po; format: ADME, organism-based, Canis lupus familiaris; conditions: in vivo
[17] = Half life in rhesus monkey; format: ADME, organism-based, Macaca mulatta; conditions: in vivo
[18] = Plasma clearance in rhesus monkey; format: ADME, organism-based, Macaca mulatta
[19] = Oral bioavailability rhesus monkey; format: ADME, organism-based, Macaca mulatta; conditions: in vivo
[20] = Volume of distribution in rhesus monkey; format: ADME, organism-based, Macaca mulatta; conditions: in vivo
Rhesus monkey = assay: Dose normalized AUC in po dosed rhesus monkey; format: ADME, organism-based, Macaca mulatta; conditions: in vivo
[21] = Stability in rhesus monkey liver microsomes assessed as residual compound after 45 mins; format: ADME, Macaca mulatta; conditions: read-out: Stability
[22] = Stability in rat hepatocytes assessed as residual compound after 60 mins; format: ADME, cell-based, Hepatocyte; conditions: read-out: Stability
[23] = Stability in human hepatocytes assessed as residual compound after 60 mins; format: ADME, cell-based, Hepatocyte; conditions: read-out: Stability
[24] = Stability in dog hepatocytes assessed as residual compound after 60 mins; format: ADME, cell-based, Canis lupus familiaris, Hepatocyte; conditions: read-out: Stability

Chain of Voltage-gated inwardly rectifying potassium channel KCNH2 (Q12809 whole entry): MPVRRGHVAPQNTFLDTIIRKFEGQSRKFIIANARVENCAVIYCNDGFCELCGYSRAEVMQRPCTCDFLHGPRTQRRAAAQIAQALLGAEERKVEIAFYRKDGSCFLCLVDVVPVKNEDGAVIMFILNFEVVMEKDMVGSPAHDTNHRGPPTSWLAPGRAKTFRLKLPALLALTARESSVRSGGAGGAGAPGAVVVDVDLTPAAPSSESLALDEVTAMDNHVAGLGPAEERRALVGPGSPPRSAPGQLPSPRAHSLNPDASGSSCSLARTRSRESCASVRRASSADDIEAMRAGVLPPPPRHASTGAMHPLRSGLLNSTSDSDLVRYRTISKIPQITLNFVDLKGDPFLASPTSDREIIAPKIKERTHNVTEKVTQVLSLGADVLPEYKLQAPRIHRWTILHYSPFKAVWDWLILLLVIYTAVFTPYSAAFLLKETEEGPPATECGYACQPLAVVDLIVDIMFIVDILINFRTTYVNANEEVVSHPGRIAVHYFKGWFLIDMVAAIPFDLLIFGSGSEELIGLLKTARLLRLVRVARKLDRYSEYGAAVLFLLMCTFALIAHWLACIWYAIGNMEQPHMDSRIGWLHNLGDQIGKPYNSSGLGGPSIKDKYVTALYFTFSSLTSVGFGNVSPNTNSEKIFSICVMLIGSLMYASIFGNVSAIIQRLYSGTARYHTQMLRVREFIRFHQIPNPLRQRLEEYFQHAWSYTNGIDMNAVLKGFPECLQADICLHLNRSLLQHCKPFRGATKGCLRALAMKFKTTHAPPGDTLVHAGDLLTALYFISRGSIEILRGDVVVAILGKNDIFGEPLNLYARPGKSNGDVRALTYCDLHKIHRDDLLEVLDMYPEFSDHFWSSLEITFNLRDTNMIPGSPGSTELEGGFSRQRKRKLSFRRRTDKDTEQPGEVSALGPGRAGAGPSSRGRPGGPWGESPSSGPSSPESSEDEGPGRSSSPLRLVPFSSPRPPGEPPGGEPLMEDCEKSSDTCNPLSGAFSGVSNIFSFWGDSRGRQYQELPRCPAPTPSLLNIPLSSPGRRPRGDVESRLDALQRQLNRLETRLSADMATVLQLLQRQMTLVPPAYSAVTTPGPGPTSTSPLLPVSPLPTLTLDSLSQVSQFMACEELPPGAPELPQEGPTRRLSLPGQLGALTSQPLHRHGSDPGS
Chain of Beta-2 adrenergic receptor (P07550 whole entry): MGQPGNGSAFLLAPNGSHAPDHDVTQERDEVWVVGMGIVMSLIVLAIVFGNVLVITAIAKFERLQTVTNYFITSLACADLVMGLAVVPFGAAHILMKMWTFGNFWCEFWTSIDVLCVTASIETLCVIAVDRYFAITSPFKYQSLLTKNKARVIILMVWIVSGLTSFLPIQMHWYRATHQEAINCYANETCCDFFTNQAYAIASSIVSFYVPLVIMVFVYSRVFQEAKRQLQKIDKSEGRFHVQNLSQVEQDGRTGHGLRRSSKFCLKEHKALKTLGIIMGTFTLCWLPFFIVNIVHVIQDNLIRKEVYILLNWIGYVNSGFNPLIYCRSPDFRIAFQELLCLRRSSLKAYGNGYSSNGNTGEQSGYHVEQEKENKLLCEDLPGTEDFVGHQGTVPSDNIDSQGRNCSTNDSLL
Chain of Beta-1 adrenergic receptor (P08588 whole entry): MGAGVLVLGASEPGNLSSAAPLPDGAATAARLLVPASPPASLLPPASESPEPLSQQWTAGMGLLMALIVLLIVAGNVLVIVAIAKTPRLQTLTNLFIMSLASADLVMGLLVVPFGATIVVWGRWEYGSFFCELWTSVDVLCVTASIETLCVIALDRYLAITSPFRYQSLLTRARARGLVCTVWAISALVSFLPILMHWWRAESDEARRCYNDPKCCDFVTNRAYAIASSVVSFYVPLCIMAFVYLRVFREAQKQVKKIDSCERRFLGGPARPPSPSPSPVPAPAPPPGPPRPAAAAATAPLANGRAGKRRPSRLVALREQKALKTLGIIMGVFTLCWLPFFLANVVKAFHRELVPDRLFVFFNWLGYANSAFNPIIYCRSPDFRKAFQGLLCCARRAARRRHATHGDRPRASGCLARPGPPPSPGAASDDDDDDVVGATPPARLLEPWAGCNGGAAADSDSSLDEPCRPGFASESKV

Row | Structure (SMILES) | AUC/dose (Rattus norvegicus) [µM·h/mg/kg] | bioavailability [1] [%] | IC50 [2] [µM] | clearance [3] [mL/min/kg] | Vd [4] [L/kg] | IC50 [5] [µM] | IC50 [6] [µM] | half-life [7] [h] | %max [8] [%] | EC50 [9] [µM] | further results
1 | CC1(C)CC2(CCN(C(=O)c3ccc(C[C@@H]4CC[C@H]([C@H](O)c5ccccc5)N4)cc3)CC2)C(=O)O1 | 0.16 | 38 | 31 | 86 | 9.5 | > 20 | 11 | 2 | 85 | 0.0019 | –
2 | Nc1nc(CNC(=O)c2ccc(C[C@@H]3CC[C@H]([C@H](O)c4ccccc4)N3)cc2)cs1 | – | – | > 30 | – | – | > 20 | 5.2 | – | 84 | 0.024 | –
3 | Nc1nc(CC(=O)Nc2ccc(C[C@@H]3CC[C@H]([C@H](O)c4ccccc4)N3)cc2)cs1 | – | – | – | – | – | – | – | – | 99 | – | –
4 | O=C(c1ccc(C[C@@H]2CC[C@H]([C@H](O)c3ccccc3)N2)cc1)N1CCC2(CCOC2=O)CC1 | 0.21 | 31 | 46 | 56 | 7.2 | > 20 | 5.6 | 2.5 | 89 | 0.0033 | remaining at 0.75 h [10]: 56%; bioavailability [11]: 17%; clearance [12]: 31 mL/min/kg; remaining at 0.75 h [13]: 78%; half-life [14]: 3.2 h; AUC/dose (Canis familiaris): 0.23 µM·h; remaining at 0.75 h [15]: 53%; Vd [16]: 7.4 L/kg
5 | CCOC(=O)[C@@H]1[C@@H]2CN(C(=O)c3ccc(C[C@@H]4CC[C@H]([C@H](O)c5ccccc5)N4)cc3)C[C@@H]21 | – | – | – | – | – | > 20 | > 20 | – | 97 | 0.075 | –
6 | CCOC(=O)C1CCN(C(=O)c2ccc(C[C@@H]3CC[C@H]([C@H](O)c4ccccc4)N3)cc2)CC1 | – | – | – | – | – | > 20 | 10.9 | – | 95 | 0.063 | –
7 | CCS(=O)(=O)C1CCN(C(=O)c2ccc(C[C@@H]3CC[C@H]([C@H](O)c4ccccc4)N3)cc2)CC1 | – | – | > 60 | – | – | > 20 | > 20 | – | 100 | 0.0097 | –
8 | CCc1nnc([C@H]2[C@@H]3CN(C(=O)c4ccc(C[C@@H]5CC[C@H]([C@H](O)c6ccccc6)N5)cc4)C[C@@H]32)o1 | 0.21 | 33 | – | 56 | 9.3 | > 20 | > 20 | 3 | 97 | 0.0031 | half-life [17]: 2.4 h; bioavailability [11]: 44%; clearance [18]: 30 mL/min/kg; clearance [12]: 36 mL/min/kg; half-life [14]: 3.7 h; AUC/dose (Canis familiaris): 0.46 µM·h; bioavailability [19]: 5%; Vd [20]: 5.2 L/kg; AUC/dose (Rhesus monkey): 0.06 µM·h; Vd [16]: 9.2 L/kg
9 | Cn1nnc([C@H]2[C@@H]3CN(C(=O)c4ccc(C[C@@H]5CC[C@H]([C@H](O)c6ccccc6)N5)cc4)C[C@@H]32)n1 | 0.73 | 56 | 17 | 29 | 6.5 | > 20 | > 20 | 3.2 | 97 | 0.0054 | bioavailability [11]: 51%; clearance [12]: 19 mL/min/kg; half-life [14]: 3.7 h; AUC/dose (Canis familiaris): 0.99 µM·h; Vd [16]: 5.5 L/kg
10 | CCOC(=O)[C@H]1[C@@H]2CN(C(=O)c3ccc(C[C@@H]4CC[C@H]([C@H](O)c5ccccc5)N4)cc3)C[C@@H]21 | – | – | – | – | – | > 20 | 13.4 | – | 90 | 0.00049 | –
11 | O=C(Nc1ccc(C[C@@H]2CC[C@H]([C@H](O)c3cccnc3)N2)cc1)C1CCc2ccnn21 (some centres undefined) | – | – | – | – | – | – | – | – | 84 | 0.0037 | –
12 | O=C(c1ccc(C[C@@H]2CC[C@H]([C@H](O)c3ccccc3)N2)cc1)N1C[C@@H]2[C@H](C1)[C@H]2c1nnco1 | 0.26 | 43 | 55 | 62 | 9 | > 20 | > 20 | 1.4 | 101 | 0.0017 | remaining at 0.75 h [10]: 98%; remaining at 0.75 h [21]: 80%; remaining at 0.75 h [13]: 73%; remaining at 0.75 h [15]: 84%; remaining at 1 h [22]: ≥ 85%; remaining at 1 h [23]: ≥ 85%; remaining at 1 h [24]: ≥ 85%
